# Calls of active or inactive are those of the source. No cut-off for these calls is given here.
# Columns and labels:
# MCF7 [1] = test: Cytotoxicity against human MCF7 cells assessed as cell growth inhibition incubated for 72 hrs by MTT assay; format: functional, cell-based; details: MCF7, 72 h
# Method in brief: (§1)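 Cells grown in RPMI-1640 with 10% FBS and seeded at 5×10^3 per well. After 24 h, serial concentrations given for 72 h at 37°C, 5% CO2. Then 5 mg/mL MTT stock added for 3 h, formazan dissolved in DMSO, A570 read. IC50 calculated from the curves.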
# NFS-60 [2] = test: Cytotoxicity against mouse NFS60 cells assessed as cell growth inhibition incubated for 72 hrs by MTT assay; format: functional, cell-based; details: NFS-60, 72 h; method in brief: as §1
# MCF7 [3] = test: Potency index, ratio of doxorubicin IC50 to test compound IC50 against human MCF7 cells; format: functional
# [4] = Selectivity index, ratio of IC50 for human WI38 cells to IC50 for human MCF7 cells; format: toxicity; details: WI38 cells versus MCF7 cells, read-out: Ratio IC50
# Method in brief: (§2)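 SI calculated as IC50 on normal Wi-38 fibroblasts divided by IC50 on the cancer cell line. Both came from 72 h MTT assays.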
# [5] = Selectivity index, ratio of IC50 for human WI38 cells to IC50 for human HepG2 cells; format: toxicity; details: WI38 cells versus HepG2 cells, read-out: Ratio IC50; method in brief: as §2
# MCF7 [6] = test: Induction of apoptosis in human MCF7 cells assessed as induction of cell shrinkage by phase contrast inverted fluorescence microscopy; format: functional, cell-based
# NFS-60 [7] = test: Induction of apoptosis in mouse NFS60 cells assessed as induction of cell shrinkage by phase contrast inverted fluorescence microscopy; format: functional, cell-based
# HepG2 [8] = test: Induction of apoptosis in human HepG2 cells assessed as induction of cell shrinkage by phase contrast inverted fluorescence microscopy; format: functional, cell-based
# MCF7 [9] = test: Induction of apoptosis in human MCF7 cells assessed as late apoptotic cells at IC50 incubated for 72 hrs by annexin V/propidium iodide staining based flow cytometry (reference value: 0.01 +/- 0.001%); format: functional
# MCF7 [10] = test: Induction of apoptosis in human MCF7 cells assessed as early apoptotic cells at IC50 incubated for 72 hrs by annexin V/propidium iodide staining based flow cytometry (reference value: 0.47 +/- 0.01%); format: functional
# NFS-60 [11] = test: Induction of apoptosis in mouse NFS60 cells assessed as early apoptotic cells at IC50 incubated for 72 hrs by annexin V/propidium iodide staining based flow cytometry (reference value: 0.02 +/- 0.01%); format: functional
# NFS-60 [12] = test: Induction of apoptosis in mouse NFS60 cells assessed as total apoptotic cells at IC50 incubated for 72 hrs by annexin V/propidium iodide staining based flow cytometry (reference value: 0.495 +/- 0.01%); format: functional
# HepG2 [13] = test: Induction of apoptosis in human HepG2 cells assessed as early apoptotic cells at IC50 incubated for 72 hrs by annexin V/propidium iodide staining based flow cytometry (reference value: 0.78 +/- 0.09%); format: functional
# HepG2 [14] = test: Induction of apoptosis in human HepG2 cells assessed as late apoptotic cells at IC50 incubated for 72 hrs by annexin V/propidium iodide staining based flow cytometry (reference value: 0.1 +/- 0.001%); format: functional
# MCF7 [15] = test: Induction of apoptosis in human MCF7 cells assessed as caspase 3/7 activity using DEVD aminoluciferin as substrate at IC50 after 24 hrs […] relative to control; format: functional
# Method in brief: (§3)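 Caspase 3/7 activation measured with Caspase-Glo 3/7 kit using a luminogenic caspase-cleavable substrate. […] Reported as percent activation, mean ± SEM.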
# NFS-60 [16] = test: Induction of apoptosis in mouse NFS60 cells assessed as caspase 3/7 activity using DEVD aminoluciferin as substrate at IC50 after 24 hrs […] relative to control; format: functional; method in brief: as §3
# HepG2 [17] = test: Induction of apoptosis in human HepG2 cells assessed as caspase 3/7 activity using DEVD aminoluciferin as substrate at IC50 after 24 hrs by fluorescence assay relative to control; format: functional; method in brief: as §3
# NFS-60 [18] = test: Induction of caspase-independent apoptosis in mouse NFS60 cells assessed as AIF1 release level using tetramethylbenzidine as substrate incubated for 1 hr by ELISA (reference value: 2.37 +/- 0.035 ng/ml); format: functional
# Method in brief: (§4)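 Extracts of untreated and treated cells added to anti-AIF1-coated wells. Incubated 1 h with HRP-conjugated antibody, washed, then TMB substrate added. Reaction stopped after 10 min and read at 450 nm. AIF1 reported in ng/mL, mean ± SEM.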
# HepG2 [19] = test: Induction of caspase-independent apoptosis in human HepG2 cells assessed as AIF1 release level using tetramethylbenzidine as substrate incubated for 1 hr by ELISA (reference value: 1.18 +/- 0.06 ng/ml); format: functional; method in brief: as §4
# MCF7 [20] = test: Induction of apoptosis in human MCF7 cells assessed as induction of cell shape loss by phase contrast inverted fluorescence microscopy; format: functional, cell-based
# NFS-60 [21] = test: Induction of apoptosis in mouse NFS60 cells assessed as induction of cell shape loss by phase contrast inverted fluorescence microscopy; format: functional, cell-based
# MCF7 [22] = test: Induction of apoptosis in human MCF7 cells assessed as viable cells level at IC50 incubated for 72 hrs by annexin V/propidium iodide staining based flow cytometry (reference value: 99.5%); format: functional
# MCF7 [23] = test: Induction of apoptosis in human MCF7 cells assessed as late apoptotic cells level at IC50 incubated for 72 hrs by annexin V/propidium iodide staining based flow cytometry (reference value: 0.01%); format: functional
# MCF7 [24] = test: Induction of apoptosis in human MCF7 cells assessed as necrotic cells level at IC50 incubated for 72 hrs by annexin V/propidium iodide staining based flow cytometry (reference value: 0.48%); format: functional
# NFS-60 [25] = test: Induction of apoptosis in mouse NFS60 cells assessed as viable cells level at IC50 incubated for 72 hrs by annexin V/propidium iodide staining based flow cytometry (reference value: 99.52%); format: functional
# NFS-60 [26] = test: Induction of apoptosis in mouse NFS60 cells assessed as late apoptotic cells level at IC50 incubated for 72 hrs by annexin V/propidium iodide staining based flow cytometry (reference value: 0.01%); format: functional
# NFS-60 [27] = test: Induction of apoptosis in mouse NFS60 cells assessed as necrotic cells level at IC50 incubated for 72 hrs by annexin V/propidium iodide staining based flow cytometry (reference value: 0.01%); format: functional
# HepG2 [28] = test: Induction of apoptosis in human HepG2 cells assessed as viable cells level at IC50 incubated for 72 hrs by annexin V/propidium iodide staining based flow cytometry (reference value: 98.97%); format: functional
# HepG2 [29] = test: Induction of apoptosis in human HepG2 cells assessed as early apoptotic cells level at IC50 incubated for 72 hrs by annexin V/propidium iodide staining based flow cytometry (reference value: 0.05%); format: functional
# HepG2 [30] = test: Induction of apoptosis in human HepG2 cells assessed as late apoptotic cells level at IC50 incubated for 72 hrs by annexin V/propidium iodide staining based flow cytometry (reference value: 0.1%); format: functional
# HepG2 [31] = test: Induction of apoptosis in human HepG2 cells assessed as necrotic cells level at IC50 incubated for 72 hrs by annexin V/propidium iodide staining based flow cytometry (reference value: 0.87%); format: functional
# NFS-60 [32] = test: Induction of apoptosis in mouse NFS60 cells assessed as late apoptotic cells at IC50 incubated for 72 hrs by annexin V/propidium iodide staining based flow cytometry (reference value: 0.015 +/- 0.01%)
Compound,IC50 (MCF7 [1]) [nM],IC50 (NFS-60 [2]) [nM],Ratio IC50 (MCF7 [3]),selectivity ratio [4],selectivity ratio [5],Activity (MCF7 [6]),Activity (NFS-60 [7]),Activity (HepG2 [8]),Activity (MCF7 [9]) [%],Activity (MCF7 [10]) [%],Activity (NFS-60 [11]) [%],Activity (NFS-60 [12]) [%],Activity (HepG2 [13]) [%],Activity (HepG2 [14]) [%],Activity (MCF7 [15]) [%],Activity (NFS-60 [16]) [%],Activity (HepG2 [17]) [%],Activity (NFS-60 [18]) [ng/mL],Activity (HepG2 [19]) [ng/mL],Activity (MCF7 [20]),other results
O=C(OC1(C(=O)Nc2ccc([N+](=O)[O-])cc2)CCCCC1)c1ccc([N+](=O)[O-])cc1,8.7,7.7,2 - 4,87.5,54,Active,Active,Active,20.439,24.065,22.83,41.795,18.43,23.385,50.94,49.59,50.68,2.44,1.28,Active,Activity (NFS-60 [21]): Active; Activity (MCF7 [22]): 54.7%; Activity (MCF7 [23]): 18.31%; Activity (MCF7 [24]): 25.02%; Activity (NFS-60 [25]): 55.46%; Activity (NFS-60 [26]): 17.56%; Activity (NFS-60 [27]): 24.58%; Activity (HepG2 [28]): 57.37%; Activity (HepG2 [29]): 1.95%; Activity (HepG2 [30]): 20.78%; Activity (HepG2 [31]): 19.9%; Activity (NFS-60 [32]): 18.965%
O=C(Cc1ccccc1)OC1(C(=O)Nc2ccc([N+](=O)[O-])cc2)CCCCC1,7.7,8.1,2 - 4,5.7,3.09,Active,Active,Active,22.09,11.885,13.64,34.129,6.0649,27.77,43.04,45.41,47.64,2.41,1.23,Active,Activity (NFS-60 [21]): Active; Activity (MCF7 [22]): 59.23%; Activity (MCF7 [23]): 20.57%; Activity (MCF7 [24]): 13.14%; Activity (NFS-60 [25]): 61.34%; Activity (NFS-60 [26]): 18.21%; Activity (NFS-60 [27]): 14.8%; Activity (HepG2 [28]): 63.53%; Activity (HepG2 [29]): 2.74%; Activity (HepG2 [30]): 26.59%; Activity (HepG2 [31]): 7.13%; Activity (NFS-60 [32]): 20.09%
O=C(OC1(C(=O)Nc2ccc([N+](=O)[O-])cc2)CCCCC1)C(O)c1ccccc1 (stereo unspecified),5.01,7.8,2 - 4,16.8,11,Active,Active,Active,30.785,22.345,21.04,44.185,6.055,42.85,55.04,52.835,53.64,2.47,1.305,Active,Activity (NFS-60 [21]): Active; Activity (MCF7 [22]): 43.92%; Activity (MCF7 [23]): 28.9%; Activity (MCF7 [24]): 23.42%; Activity (NFS-60 [25]): 53.25%; Activity (NFS-60 [26]): 22.89%; Activity (NFS-60 [27]): 21.74%; Activity (HepG2 [28]): 47.87%; Activity (HepG2 [29]): 3.14%; Activity (HepG2 [30]): 41.88%; Activity (HepG2 [31]): 7.11%; Activity (NFS-60 [32]): 23.645%

# From ChEMBL document CHEMBL4390662, “Design, synthesis and biological evaluation of novel α-acyloxy carboxamides via Passerini reaction as caspase 3/7 activators” (Eur J Med Chem, 2019)
